Activity calls are given as the source filed them. The rule behind the calls is not given here.
How the values were obtained:
[1] = target: T1, 17-beta-hydroxysteroid dehydrogenase type 3 (Homo sapiens) (UniProt P37058); assay: Inhibition of 17Beta-HSD3 expressed in homogenized HEK293 cells assessed as transformation of [14C]-4-androstene-3,17-dione into [14C]-testosterone in presence of NADPH at 0.1 uM; assay type: cell-based
T1 sequence (whole entry): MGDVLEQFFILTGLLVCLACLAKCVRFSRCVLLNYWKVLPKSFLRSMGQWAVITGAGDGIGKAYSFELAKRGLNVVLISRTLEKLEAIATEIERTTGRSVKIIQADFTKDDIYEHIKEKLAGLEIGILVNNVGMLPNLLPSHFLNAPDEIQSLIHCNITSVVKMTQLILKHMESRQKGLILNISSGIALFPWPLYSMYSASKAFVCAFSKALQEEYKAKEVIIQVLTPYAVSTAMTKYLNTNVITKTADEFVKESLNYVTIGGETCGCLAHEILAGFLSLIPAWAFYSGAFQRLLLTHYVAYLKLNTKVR
In short: (§1)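 HEK-293 cells overexpressing 17β-HSD3 were briefly homogenized. The enzyme assay measured conversion of 50 nM [4-14C]-4-androstene-3,17-dione to [14C]-testosterone with NADPH in excess (5 mM). Inhibitor was dissolved in ethanol, and the ethanol-only control was used to derive % inhibition at each concentration. Error 10%.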

[2] = target: T1, 17-beta-hydroxysteroid dehydrogenase type 3 (Homo sapiens); assay: Inhibition of 17Beta-HSD3 expressed in homogenized HEK293 cells assessed as transformation of [14C]-4-androstene-3,17-dione into [14C]-testosterone in presence of NADPH at 0.01 uM; assay type: cell-based; in short: as §1
[3] = target: T1, 17-beta-hydroxysteroid dehydrogenase type 3 (Homo sapiens); assay: Inhibition of 17Beta-HSD3 expressed in intact HEK293 cells assessed as transformation of [14C]-4-androstene-3,17-dione into [14C]-testosterone in presence of NADPH at 0.1 uM after 1 hr incubation; assay type: cell-based
In short: (§2)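 HEK-293 cells were grown in MEM with 10% FBS at 37 °C under 5% CO2, seeded at 200,000 cells/well, and transfected with 2 µg/well of a 17β-HSD3 expression plasmid. Intact cells then got 50 nM [4-14C]-4-androstene-3,17-dione plus inhibitor in ethanol (0.5% v/v) for 1 h. Radiolabelled steroids were extracted from the medium and quantified. Triplicate; % transformation was used to derive IC50.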

[4] = target: T2, Androgen receptor (Mus musculus) (UniProt P19091); assay: Activation of androgen receptor in androgen-sensitive (AR+) mouse Shionogi cells assessed as stimulation of cell proliferation after 10 days at 1 uM relative to control
T2 sequence (whole entry): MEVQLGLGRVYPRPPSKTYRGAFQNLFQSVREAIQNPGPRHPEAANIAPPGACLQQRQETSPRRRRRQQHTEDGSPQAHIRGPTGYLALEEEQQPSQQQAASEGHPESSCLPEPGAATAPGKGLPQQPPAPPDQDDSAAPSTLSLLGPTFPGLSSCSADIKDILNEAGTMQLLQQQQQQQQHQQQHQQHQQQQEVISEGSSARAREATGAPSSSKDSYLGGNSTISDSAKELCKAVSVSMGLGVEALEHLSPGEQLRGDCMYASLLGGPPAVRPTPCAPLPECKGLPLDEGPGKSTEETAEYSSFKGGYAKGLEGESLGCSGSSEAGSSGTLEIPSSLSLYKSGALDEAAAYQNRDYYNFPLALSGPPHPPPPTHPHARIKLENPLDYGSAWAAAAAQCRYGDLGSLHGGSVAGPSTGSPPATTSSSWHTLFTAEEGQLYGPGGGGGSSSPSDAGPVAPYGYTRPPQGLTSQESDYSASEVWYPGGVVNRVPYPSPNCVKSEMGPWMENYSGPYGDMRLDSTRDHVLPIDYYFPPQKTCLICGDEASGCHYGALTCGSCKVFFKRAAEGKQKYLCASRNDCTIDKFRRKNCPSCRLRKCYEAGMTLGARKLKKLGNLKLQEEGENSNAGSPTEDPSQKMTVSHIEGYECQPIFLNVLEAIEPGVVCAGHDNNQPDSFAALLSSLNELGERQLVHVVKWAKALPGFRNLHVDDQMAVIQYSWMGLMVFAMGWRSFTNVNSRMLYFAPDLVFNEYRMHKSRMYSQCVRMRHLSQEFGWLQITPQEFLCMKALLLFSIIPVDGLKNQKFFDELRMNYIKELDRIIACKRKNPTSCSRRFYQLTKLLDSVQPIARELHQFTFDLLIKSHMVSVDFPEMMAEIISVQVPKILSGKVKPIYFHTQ
In short: (§3)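 Androgen-sensitive (AR+) Shionogi cells. Inhibitors and reference compounds were each tested at 0.1 and 1.0 µM. Androgenicity is reported as % cell proliferation versus control, with basal proliferation set to 100%. DHT (0.1 µM) served as androgen reference and hydroxyflutamide as antiandrogen. Data are mean ± SEM of one experiment in triplicate.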

[5] = target: T1, 17-beta-hydroxysteroid dehydrogenase type 3 (Homo sapiens); assay: Inhibition of 17Beta-HSD3 expressed in homogenized HEK293 cells assessed as transformation of [14C]-4-androstene-3,17-dione into [14C]-testosterone in presence of NADPH at 1 uM; assay type: cell-based; in short: as §1
[6] = target: T3, 17-beta-hydroxysteroid dehydrogenase type 3 (Homo sapiens, UniProt P37058); assay: Inhibition of 17Beta-HSD3 expressed in intact HEK293 cells assessed as transformation of [14C]-4-androstene-3,17-dione into [14C]-testosterone in presence of NADPH after 1 hr incubation; assay type: cell-based; in short: as §2
T3 sequence (P37058 whole entry): T1 sequence (whole entry)

[7] = target: T1, 17-beta-hydroxysteroid dehydrogenase type 3 (Homo sapiens); assay: Inhibition of 17Beta-HSD3 expressed in intact HEK293 cells assessed as transformation of [14C]-4-androstene-3,17-dione into [14C]-testosterone in presence of NADPH at 1 uM after 1 hr incubation; assay type: cell-based; in short: as §2
[8] = target: T2, Androgen receptor (Mus musculus); assay: Activation of androgen receptor in androgen-sensitive (AR+) mouse Shionogi cells assessed as stimulation of cell proliferation after 10 days relative to control; in short: as §3

Structure (SMILES)	inhibition [1] [%]	inhibition [2] [%]	inhibition [3] [%]	Activity [4]	inhibition [5] [%]	IC50 [6] [nM]	inhibition [7] [%]	Activity [8]
C[C@]12CC[C@@]3(C[C@@H]1CC[C@@H]1[C@@H]2CC[C@]2(C)C(=O)CC[C@@H]12)CN(Cc1ccccc1)C(=O)O3	86	21	44	inactive	93			
C[C@]12CC[C@](O)(Cc3ccccc3)C[C@@H]1CC[C@@H]1[C@@H]2CC[C@]2(C)C(=O)CC[C@@H]12				396%				
C[C@@H]1CN(S(=O)(=O)c2ccccc2C(F)(F)F)[C@@H](C)CN1C[C@@]1(O)CC[C@@]2(C)[C@@H](CC[C@@H]3[C@@H]2CC[C@]2(C)C(=O)CC[C@@H]32)C1	92	55	84	inactive		6		
CCN(Cc1ccccc1)C[C@@]1(O)CC[C@@]2(C)[C@@H](CC[C@@H]3[C@@H]2CC[C@]2(C)C(=O)CC[C@@H]32)C1	85	42	86	314%	90		94	
C[C@]12CC[C@@]3(C[C@@H]1CC[C@@H]1[C@@H]2CC[C@]2(C)C(=O)CC[C@@H]12)CN(CCC(CN1CCOCC1)OC(=O)C1CCCCC1)C(=O)O3 (stereo not given in full)						51		inactive
CC(C)(O)C(=O)Nc1ccc([N+](=O)[O-])c(C(F)(F)F)c1								inactive

Source: ChEMBL document CHEMBL1811881, “Development of 3-substituted-androsterone derivatives as potent inhibitors of 17β-hydroxysteroid dehydrogenase type 3” (Bioorg Med Chem, 2011)
